From publication PMC7790123 (Psychopharmacology, 2020)

What was measured:
[1] = system: rats; assay: Attentional set-shifting task; format: in vivo, rat; conditions: 15 mg/kg ip, male rats, dosed 1 h before testing, vs vehicle
Procedure, shortened: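 Rats were handled 1 min at least three times in the week before testing. The test compound was suspended in 0.1% Tween80, 0.1% silicone antifoam and 1% methylcellulose in water and given ip at 5 mL/kg, 1 h before testing. Over four days: pre-habituation, habituation, training, then a single test of seven discriminations (SD, CD, CDR, ID, IDR, ED, EDR). The first four trials were unscored; criterion was six consecutive correct. Analysis: two-way repeated-measures ANOVA with Tukey post hoc.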

[2] = target: T1, COMT (Rattus norvegicus, UniProt P22734); assay: Frontal cortex microdialysis: DA, HVA and DOPAC in extracellular fluid; format: in vivo; conditions: 20 min samples for 2 h after dosing, vs vehicle
T1 sequence (P22734 44-264 limits assumed): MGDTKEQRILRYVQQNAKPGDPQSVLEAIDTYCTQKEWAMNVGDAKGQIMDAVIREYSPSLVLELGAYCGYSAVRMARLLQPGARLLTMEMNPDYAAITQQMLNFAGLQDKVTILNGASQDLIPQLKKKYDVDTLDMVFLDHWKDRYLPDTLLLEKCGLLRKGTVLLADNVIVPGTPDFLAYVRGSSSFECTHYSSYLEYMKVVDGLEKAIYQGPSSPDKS

[3] = Drug concentration in free plasma and CSF after dosing; format: in vivo, rat; conditions: for Drug Concentration CSF: 15 mg/kg ip
Procedure, shortened: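 After 1 h acclimation, rats received vehicle or test compound, suspended in 0.1% Tween80, 0.1% silicone antifoam and 1% methylcellulose in water, given ip at 5 mL/kg. At 1 or 4 h, rats were anaesthetised with isoflurane and sampled. Blood was spun at 2000 g, 4°C, 10 min for plasma. CSF and plasma were stored at −80°C, then compound levels were measured by LC-MS/MS.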

[4] = male, rat, plasma (free, unbound concentration), intraperitoneal, 15 mg/kg

Drug Concentration CSF ([3]; female rats, 4 h): BLQ
Drug Concentration CSF ([3]; male rats, 1 h): BLQ
Drug Concentration CSF ([3]; male rats, 4 h): BLQ
concentration at 4 h ([3]; female, rat, plasma (free, unbound concentration), intraperitoneal, 15 mg/kg): 10 nM
concentration at 1 h [3, 4]: 35 nM
concentration at 4 h [3, 4]: 4 nM
Structure (SMILES): Cc1ccc(C(=O)c2cc(O)c(O)c([N+](=O)[O-])c2)cc1 [Tolcapone, tolcapone]
ASST performance (trials to criterion), ED stage [1]: improved ED stage performance
extracellular DOPAC concentration, frontal cortex [2]: significantly increased DOPAC for the 40–120-min time points
extracellular HVA concentration, frontal cortex [2]: significantly decreased HVA for the 40–120-min time points
